Test [1] is described as follows: Cytotoxicity against BAEC after 2 days by MTT assay. Type of test: cell-based, Bos taurus. The method in brief: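 BAE cells (primary bovine aortic endothelium, collagenase-isolated; grown in DMEM/20% FBS), 8·10³ per well, exposed to serial dilutions for 2 days at 37 °C, 5% CO₂. MTT (5 mg/mL in PBS) then added for a further 2 h at 37 °C. Formazan dissolved in DMSO and read spectrophotometrically. IC50 = concentration inhibiting growth by 50%; ">" means not reached at the top concentration tested.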
For orientation: Tetrazolium assays rely on reduction of a dye to a coloured formazan, in cell work by metabolically active cells.

Test [2] is described as follows: Effect on tube formation of BAEC assessed as sprouting inhibition after 48 hrs. Type of test: functional, Bos taurus. The method in brief: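 BAE cells coated onto Cytodex 3 microcarrier beads over 48 h at 37 °C, 5% CO₂. Beads (250/mL) seeded onto Matrigel in wells containing compound; medium added after 30 min. After 48 h, sprout extent and length scored by microscopy against untreated wells. MIC = lowest concentration with no tube formation; ">" means not reached at the top concentration tested.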

The nature of test [3]: Ratio of MIC for BAEC sprouting to IC50 for BAEC. Type of test: functional, Bos taurus.
Setting [4] is: Bos taurus, 48 h, read-out: MIC.

Converted amounts (≈) assume the structure as drawn.

The IC50 is the concentration that gives 50% inhibition. Read a low IC50 as greater potency. As usually defined, the MIC is the least concentration at which growth counts as inhibited.

With `COC(=O)/C(=C/c1cc(Br)c(OC)c(Br)c1OCc1ccccc1)NC(=O)c1ccccc1`, the IC50 in test [1] (Bos taurus, BAEC, 48 h) was above 17 µM. The MIC in test [2] (setting [4]) is above 35 µM.

`COc1c(Br)cc(/C=C2\N=C(c3ccccc3)OC2=O)c(OC(=O)c2ccccc2)c1Br` registered an IC50 in test [1] (Bos taurus, BAEC, 48 h) above 18 µM. The MIC in test [2] (setting [4]) is 27 µM (≈ 15 µg/mL).

`OCc1cc(Br)cc(Br)c1O`: in test [1] (Bos taurus, BAEC, 48 h), the IC50 is above 35 µM. Also, the MIC in test [2] (setting [4]) was determined as 71 µM (≈ 20 µg/mL).

Take `COc1c(Br)cc(C=O)c(OC(C)=O)c1Br`: in test [3], the Ratio is reported as 0.7. In addition, the IC50 in test [1] (Bos taurus, BAEC, 48 h) was determined as 23 µM. The MIC in test [2] (setting [4]) was found to be 33 µM (≈ 11.6 µg/mL).

The compound `COc1c(Br)cc(C=O)c(OCc2ccccc2)c1Br` registered an IC50 in test [1] (Bos taurus, BAEC, 48 h) above 12.5 µM. The MIC in test [2] (setting [4]) was above 12.5 µM.

`COc1c(Br)cc(CO)c(OCCO)c1Br` gave an IC50 in test [1] (Bos taurus, BAEC, 48 h) above 28 µM. For the same compound, the MIC in test [2] (setting [4]) worked out at 28 µM (≈ 9.97 µg/mL).

Regarding `COC(=O)COc1c(C=O)cc(Br)c(OC)c1Br`, the Ratio in test [3] is 3. In addition, half-maximal inhibition in test [1] (Bos taurus, BAEC, 48 h) (IC50) required 151 µM. Moreover, the MIC in test [2] (setting [4]) stood at 52 µM (≈ 19.9 µg/mL).

The compound `COc1c(Br)cc(CO)c(OCc2ccccc2)c1Br` showed an IC50 in test [1] (Bos taurus, BAEC, 48 h) above 12 µM. For the same compound, in test [2] (setting [4]), the MIC is above 12 µM.

With `COC(=O)COc1c(CO)cc(Br)c(OC)c1Br`, the IC50 in test [1] (Bos taurus, BAEC, 48 h) is above 26 µM. Further, the minimal inhibitory concentration (MIC) in test [2] (setting [4]) is above 26 µM.

Consider `COc1c(Br)cc2c(c1Br)OCC(O)OC2` (centres undefined), for which the half-inhibitory concentration (IC50) in test [1] (Bos taurus, BAEC, 48 h) is above 28 µM. For the same compound, the minimal inhibitory concentration (MIC) in test [2] (setting [4]) is above 28 µM.

The compound `COc1c(Br)cc(C=O)c(OCc2cc(N(C)C)ccc2Br)c1Br` returned a 50% inhibitory concentration (IC50) in test [1] (Bos taurus, BAEC, 48 h) above 19 µM. In addition, the MIC in test [2] (setting [4]) is above 38 µM.

Turning to `COC(=O)/C=C/c1cc(Br)c(OC)c(Br)c1O`, in test [1] (Bos taurus, BAEC, 48 h), the IC50 was above 14 µM. Besides, the MIC in test [2] (setting [4]) is above 14 µM.

For `O=C1C=CC(Br)=C[C@]12CO2`, the IC50 in test [1] (Bos taurus, BAEC, 48 h) was above 25 µM. Also, in test [2] (setting [4]), the MIC was 25 µM (≈ 5.03 µg/mL).

Turning to `COC1=C(Br)C(=O)[C@]2(C=C1)CO2`, the Ratio in test [3] was 4. In test [1] (Bos taurus, BAEC, 48 h), this compound showed an IC50 of 11 µM. The MIC in test [2] (setting [4]) was determined as 3 µM (≈ 0.693 µg/mL).

For the compound `COc1c(Br)cc(C=O)c(O)c1Br`, in test [1] (Bos taurus, BAEC, 48 h), the IC50 was found to be 806 µM. The MIC in test [2] (setting [4]) is above 16 µM.

As to `O=Cc1cc(Br)cc(Br)c1O`, in test [3], the Ratio is given as 0.5. In addition, the IC50 in test [1] (Bos taurus, BAEC, 48 h) worked out at 36 µM. In addition, the MIC in test [2] (setting [4]) came to 71 µM (≈ 19.9 µg/mL).

In test [1] (Bos taurus, BAEC, 48 h), `COc1c(Br)cc(CO)c(O)c1Br` had an IC50 above 16 µM. The MIC in test [2] (setting [4]) is above 16 µM.

For `COc1c(Br)cc(/C=C2\N=C(c3ccccc3)OC2=O)c(OC(=O)c2ccc(N(C)C)cc2)c1Br`, the IC50 in test [1] (Bos taurus, BAEC, 48 h) came out at 83 µM. Besides, the MIC in test [2] (setting [4]) is above 17 µM.

In the case of `COC1=CC(=O)[C@]2(C=C1Br)CO2`, the IC50 in test [1] (Bos taurus, BAEC, 48 h) is above 22 µM. Also, the MIC in test [2] (setting [4]) was above 22 µM.

The compound `COc1ccc(C=O)c(O)c1` gave an IC50 in test [1] (Bos taurus, BAEC, 48 h) above 33 µM. Further, the MIC in test [2] (setting [4]) is above 33 µM.

`COc1c(Br)cc(C=O)c(OC(=O)c2ccc(N(C)C)cc2)c1Br` displayed an IC50 in test [1] (Bos taurus, BAEC, 48 h) above 22 µM. Also, the minimum inhibitory concentration (MIC) in test [2] (setting [4]) is above 44 µM.

With `O=C1C(Br)=CC(Br)=C[C@]12CO2`, the Ratio in test [3] turned out to be 6. In addition, half-maximal inhibition in test [1] (Bos taurus, BAEC, 48 h) (IC50) required 12 µM. For the same compound, the minimal inhibitory concentration (MIC) in test [2] (setting [4]) was 2 µM (≈ 0.56 µg/mL).

`COC(=O)CCc1cc(Br)c(OC)c(Br)c1O`: the midpoint of inhibition in test [1] (Bos taurus, BAEC, 48 h), the IC50, lay at 136 µM. In addition, in test [2] (setting [4]), the MIC is above 27 µM.

Consider `COc1c(Br)cc(/C=C2\N=C(c3ccccc3)OC2=O)c(OCc2ccccc2)c1Br`, for which, in test [3], the Ratio is reported as 921. Also, the midpoint of inhibition in test [1] (Bos taurus, BAEC, 48 h), the IC50, lay at 921 µM. The MIC in test [2] (setting [4]) stood at 1 µM (≈ 0.543 µg/mL).

In turn, `COc1c(Br)cc(/C=C2\N=C(c3ccccc3)OC2=O)c(O)c1Br` showed an IC50 in test [1] (Bos taurus, BAEC, 48 h) above 22 µM. The MIC in test [2] (setting [4]) was above 22 µM.

As for `COc1c(Br)cc(/C=C2\N=C(c3ccccc3)OC2=O)c(OCc2cc(N(C)C)ccc2Br)c1Br` [listing 1 of 2 here], in test [1] (baec), the IC50 was above 15 µM. Also, the MIC in test [2] was above 30 µM.

In test [1] (baec), `COc1c(Br)cc(/C=C2\N=C(c3ccccc3)OC2=O)c(OCc2cc(N(C)C)ccc2Br)c1Br` [listing 2 of 2 here] yielded an IC50 of 71 µM. Also, the MIC in test [2] (setting [4]) is above 28 µM.

For the compound `O=C1C2(Br)C=C(Br)C([C@H]3[C@]2(Br)C=C(Br)C(=O)[C@]32CO2)[C@@]12CO2` (some centres undefined), the Ratio in test [3] is 2. This compound also returned an IC50 in test [1] (Bos taurus, BAEC, 48 h) of 4 µM. Further, in test [2] (setting [4]), the MIC turned out to be 2 µM (≈ 1.12 µg/mL).

With `COC1=CC(=O)[C@]2(C=C1)CO2`, in test [3], the Ratio is 1. In test [1] (Bos taurus, BAEC, 48 h), the IC50 came out at 33 µM. In addition, in test [2] (setting [4]), the minimal inhibitory concentration (MIC) amounted to 33 µM (≈ 5.02 µg/mL).

Regarding `COC1=C(Br)C(=O)[C@]2(C=C1Br)CO2`, the Ratio in test [3] amounted to 54. This compound also registered an IC50 in test [1] (Bos taurus, BAEC, 48 h) of 161 µM. Also, the MIC in test [2] (setting [4]) worked out at 3 µM (≈ 0.93 µg/mL).

In test [1] (Bos taurus, BAEC, 48 h), `COC1=C(Br)C(=O)[C@@]2(CO2)C(OC)=C1Br` returned an IC50 above 15 µM. Further, the MIC in test [2] (setting [4]) amounted to 15 µM (≈ 5.1 µg/mL).

Consider `COC1=C(Br)[C@H](O)[C@](O)(CC#N)C=C1Br` (single isomer, unassigned), for which, in test [3], the Ratio is 14. This compound also registered an IC50 in test [1] (Bos taurus, BAEC, 48 h) of 29 µM. Further, the MIC in test [2] (setting [4]) came out at 2 µM (≈ 0.678 µg/mL).

The record behind these values is ChEMBL document CHEMBL1143700, “Antiangiogenic versus cytotoxic activity in analogues of aeroplysinin-1” (Bioorg Med Chem, 2007).
